Results published in ChEMBL document CHEMBL3808372, “Identification of quinones as novel PIM1 kinase inhibitors” (Bioorg Med Chem Lett, 2016).

What was measured:
[1] = test system: Tyrosine-protein kinase ABL1 (Homo sapiens), P00519 [E255K]; assay: Inhibition of human ABL1 kinase E255K mutant phosphorylation (229 to 512 amino acid residues) assessed as enzyme activity at 10 uM by KINOMEScan assay; set-up: scale not given: the % may be the effect or the level left
In short: (§1)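 Competition binding screen on a 100-kinase KINOMEscan panel, compound tested at a single 10 μM concentration. Primary binding read-out expressed as % Ctrl = (test compound signal − positive control signal)/(negative control signal − positive control signal) × 100, with lower values meaning stronger binding.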

[2] = target: Tyrosine-protein kinase ABL1 (Homo sapiens) (UniProt P00519); assay: Inhibition of human ABL1 kinase phosphorylation (229 to 512 amino acid residues) assessed as enzyme activity at 10 uM by KINOMEScan assay; set-up: scale not given: the % may be the effect or the level left; in short: as §1
[3] = target: Activin receptor type-1B (Homo sapiens) (UniProt P36896); assay: Inhibition of human ACVR1B (187 to 505 amino acid residues) expressed in bacterial system assessed as enzyme activity at 10 uM by KINOMEScan assay; set-up: scale not given: the % may be the effect or the level left; in short: as §1
[4] = target: Bone morphogenetic protein receptor type-2 (Homo sapiens) (UniProt Q13873); assay: Inhibition of human BMPR2 (179 to 526 amino acid residues) assessed as enzyme activity at 10 uM by KINOMEScan assay; set-up: scale not given: the % may be the effect or the level left; in short: as §1
[5] = test system: Serine/threonine-protein kinase B-raf (Homo sapiens), P15056 [V600E]; assay: Inhibition of human BRAF V600E mutant (429 to 741 amino acid residues) assessed as enzyme activity at 10 uM by KINOMEScan assay; set-up: scale not given: the % may be the effect or the level left; in short: as §1
[6] = target: Tyrosine-protein kinase BTK (Homo sapiens) (UniProt Q06187); assay: Inhibition of full length human BTK assessed as enzyme activity at 10 uM by KINOMEScan assay; set-up: scale not given: the % may be the effect or the level left
In short: (§2)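 Commercial KINOMEscan binding panel of 100 kinases, test compound at 10 μM. Results are primary-screen binding interactions expressed as % Ctrl = (test compound signal − positive control signal)/(negative control signal − positive control signal) × 100. Lower % Ctrl means stronger binding.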

[7] = target: Cyclin-dependent kinase 2 (Homo sapiens) (UniProt P24941); assay: Inhibition of full length human CDK2 expressed in bacterial system assessed as enzyme activity at 10 uM by KINOMEScan assay; set-up: scale not given: the % may be the effect or the level left; in short: as §1
[8] = target: Cyclin-dependent kinase 9 (Homo sapiens) (UniProt P50750); assay: Inhibition of full length human CDK9 expressed in bacterial system assessed as enzyme activity at 10 uM by KINOMEScan assay; set-up: scale not given: the % may be the effect or the level left; in short: as §2
[9] = target: Dual specificity tyrosine-phosphorylation-regulated kinase 1B (Homo sapiens) (UniProt Q9Y463); assay: Inhibition of full length human DYRK1B expressed in bacterial system assessed as enzyme activity at 10 uM by KINOMEScan assay; set-up: scale not given: the % may be the effect or the level left; in short: as §1
[10] = target: Receptor tyrosine-protein kinase erbB-4 (Homo sapiens) (UniProt Q15303); assay: Inhibition of human ERBB4 (690 to 994 amino acid residues) assessed as enzyme activity at 10 uM by KINOMEScan assay expressed in bacterial system assessed as enzyme activity at 10 uM by KINOMEScan assay; set-up: scale not given: the % may be the effect or the level left; in short: as §1
[11] = target: Fibroblast growth factor receptor 2 (Homo sapiens) (UniProt P21802); assay: Inhibition of human FGFR2 (457 to 769 amino acid residues) assessed as enzyme activity at 10 uM by KINOMEScan assay expressed in bacterial system assessed as enzyme activity at 10 uM by KINOMEScan assay; set-up: scale not given: the % may be the effect or the level left; in short: as §2
[12] = target: Mitogen-activated protein kinase 8 (Homo sapiens) (UniProt P45983); assay: Inhibition of full length human JNK1 assessed as enzyme activity at 10 uM by KINOMEScan assay; set-up: scale not given: the % may be the effect or the level left; in short: as §1
[13] = target: Dual specificity mitogen-activated protein kinase kinase 1 (Homo sapiens) (UniProt Q02750); assay: Inhibition of full length human MEK1 assessed as enzyme activity at 10 uM by KINOMEScan assay; set-up: scale not given: the % may be the effect or the level left; in short: as §1
[14] = target: Dual specificity mitogen-activated protein kinase kinase 2 (Homo sapiens) (UniProt P36507); assay: Inhibition of full length human MEK2 assessed as enzyme activity at 10 uM by KINOMEScan assay; set-up: scale not given: the % may be the effect or the level left; in short: as §1
[15] = target: MAP kinase-interacting serine/threonine-protein kinase 2 (Homo sapiens) (UniProt Q9HBH9); assay: Inhibition of human MKNK2 (63 to 388 amino acid residues) assessed as enzyme activity at 10 uM by KINOMEScan assay; set-up: scale not given: the % may be the effect or the level left; in short: as §1
[16] = target: Phosphatidylinositol 4,5-bisphosphate 3-kinase catalytic subunit gamma isoform (Homo sapiens) (UniProt P48736); assay: Inhibition of human PIK3CG (144 to 1102 amino acid residues) assessed as enzyme activity at 10 uM by KINOMEScan assay; set-up: scale not given: the % may be the effect or the level left
In short: (§3)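 Single-concentration competition binding screen (KINOMEscan) across a 100-kinase panel at 10 μM. Primary binding read-out is reported as % of control: (test signal − positive-control signal)/(negative-control signal − positive-control signal) × 100. Lower values indicate stronger binding.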

[17] = target: T1, Serine/threonine-protein kinase pim-1 (Homo sapiens, UniProt P11309); assay: Inhibition of human PIM1 (15 to 313 amino acid residues) expressed in bacterial system assessed as enzyme activity at 10 uM by KINOMEScan assay; set-up: scale not given: the % may be the effect or the level left; in short: as §3
[18] = target: Serine/threonine-protein kinase PLK4 (Homo sapiens) (UniProt O00444); assay: Inhibition of human PLK4 (1 to 273 amino acid residues) assessed as enzyme activity at 10 uM by KINOMEScan assay; set-up: scale not given: the % may be the effect or the level left; in short: as §3
[19] = target: Protein kinase C epsilon type (Homo sapiens) (UniProt Q02156); assay: Inhibition of human PRKCE (378 to 737 amino acid residues) assessed as enzyme activity at 10 uM by KINOMEScan assay; set-up: scale not given: the % may be the effect or the level left; in short: as §3
[20] = target: Serine/threonine-protein kinase RIO2 (Homo sapiens) (UniProt Q9BVS4); assay: Inhibition of human RIOK2 (1 to 313 amino acid residues) assessed as enzyme activity at 10 uM by KINOMEScan assay; set-up: scale not given: the % may be the effect or the level left; in short: as §2
[21] = target: NUAK family SNF1-like kinase 2 (Homo sapiens) (UniProt Q9H093); assay: Inhibition of human SNARK (22 to 333 amino acid residues) assessed as enzyme activity at 10 uM by KINOMEScan assay; set-up: scale not given: the % may be the effect or the level left; in short: as §3
[22] = target: Angiopoietin-1 receptor (Homo sapiens) (UniProt Q02763); assay: Inhibition of human TIE2 (804 to 1112 amino acid residues) expressed in bacterial system assessed as enzyme activity at 10 uM by KINOMEScan assay; set-up: scale not given: the % may be the effect or the level left; in short: as §3
[23] = target: T1, Serine/threonine-protein kinase pim-1; assay: Inhibition of recombinant human Pim1
[24] = target: Serine/threonine-protein kinase 32C (Homo sapiens) (UniProt Q86UX6); assay: Inhibition of human YANK3 (68 to 486 amino acid residues) expressed in bacterial system assessed as enzyme activity at 10 uM by KINOMEScan assay; set-up: scale not given: the % may be the effect or the level left; in short: as §3
[25] = target: Casein kinase II (Homo sapiens) (UniProt P67870+P68400+P19784); assay: Share of MOE computational kinase hits for CK2
[26] = target: Cyclin-dependent kinase (Homo sapiens) (UniProt P06493+P11802+P24941+Q00535+Q00534+P50613+Q00526+Q00536+Q07002+P49336+Q00537+P21127+Q96Q40+Q9BWU1+O94921+P50750+Q15131+Q14004+Q8IZL9+Q9NYV4); assay: Share of MOE computational kinase hits for CDK

O=C1C2=C(C(=O)c3c(O)ccc(O)c31)[C@@H](O)[C@@H](O)[C@@H](O)C2
Activity [1]: 96%
Activity [2]: 88%
Activity [3]: 90%
Activity [4]: 60%
Activity [5]: 70%
Activity [6]: 100%
Activity [7]: 92%
Activity [8]: 100%
Activity [9]: 53%
Activity [10]: 95%
Activity [11]: 100%
Activity [12]: 96%
Activity [13]: 92%
Activity [14]: 96%
Activity [15]: 98%
Activity [16]: 68%
Activity [17]: 34%
Activity [18]: 89%
Activity [19]: 92%
Activity [20]: 86%
Activity [21]: 90%
Activity [22]: 89%
IC50 [23]: 19.2 µM
Activity [24]: 89%
% of MOE kinase hits [25]: 43%
% of MOE kinase hits [26]: 7%
